The values below come from ChEMBL document CHEMBL3872218, “Synthesis and T-type calcium channel-blocking effects of aryl(1,5-disubstituted-pyrazol-3-yl)methyl sulfonamides for neuropathic pain treatment” (Eur J Med Chem, 2016).

SMILES strings stand for the structures.

Series [1] deals with T1, Voltage-dependent T-type calcium channel subunit alpha-1H (Homo sapiens, UniProt O95180). Kind of series: Inhibition of Cav3.2 alpha1H (unknown origin) expressed in HEK293 cells assessed as decrease in KCl-induced depolarization mediated intracellular Ca2+ level at 10 uM by fluo3/AM based high throughput screening assay relative to control. The format is cell-based. In a few lines: (§1)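 HEK293 cells stably expressing Cav3.1 or Cav3.2 plated at 4 × 10⁴ cells/well and used the next day. Loaded 60 min at room temperature with […] fluo3/AM plus 0.001% Pluronic F-127 in HEPES-buffered saline (1.8 mM CaCl₂, pH 7.4). Ca²⁺ fluorescence read on FDSS6000 as % inhibition, compound at […].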

The target of series [2] is T2, Voltage-dependent T-type calcium channel subunit alpha-1G (Homo sapiens, UniProt O43497). Kind of series: Inhibition of Cav3.1 alpha1G (unknown origin) expressed in HEK293 cells assessed as decrease in KCl-induced depolarization mediated intracellular Ca2+ level at 10 uM by fluo3/AM based high throughput screening assay relative to control. The format is cell-based. In a few lines:
as §1

In series [3] the test system is Rattus norvegicus. Kind of series: Antineuropathic pain activity in rat spinal nerve ligation model assessed as effect on cold allodynia by measuring frequency of paw withdrawal at 100 mg/kg, po measured at 1 hr relative to control. The format is functional. The method, boiled down:
(§2)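 Spinal nerve ligation rats tested 2 weeks after nerve surgery, 100 mg/kg oral, n = 4 per group. Behaviour re-tested at 1, 3 and 5 h after dosing. Mechanical allodynia: von Frey filament applied five times, every 3–4 s, to the hind paw on a wire mesh floor. Cold allodynia: acetone applied to the plantar hind paw on a metal mesh floor.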

The test system of series [4] is Rattus norvegicus. Kind of series: Antineuropathic pain activity in rat spinal nerve ligation model assessed as effect on mechanical allodynia by measuring frequency of paw withdrawal at 100 mg/kg, po measured at 3 hrs relative to control. The series is classed as functional. The method, boiled down:
as §2

Series [5] relates to Rattus norvegicus. Kind of series: Antineuropathic pain activity in rat spinal nerve ligation model assessed as effect on cold allodynia by measuring frequency of paw withdrawal at 100 mg/kg, po measured at 5 hrs relative to control. The series is classed as functional. In a few lines: as §2
The test system of series [6] is Rattus norvegicus. The series can be described thus: Antineuropathic pain activity in rat spinal nerve ligation model assessed as effect on mechanical allodynia by measuring frequency of paw withdrawal at 100 mg/kg, po measured at 1 hr relative to control. The format is functional. In a few lines: as §2
For series [7], the system named is Rattus norvegicus. Kind of series: Antineuropathic pain activity in rat spinal nerve ligation model assessed as effect on mechanical allodynia by measuring frequency of paw withdrawal at 100 mg/kg, po measured at 5 hrs relative to control. The series is classed as functional. The method, boiled down:
as §2

For series [8], the system named is Rattus norvegicus. The series can be described thus: Antineuropathic pain activity in rat spinal nerve ligation model assessed as effect on cold allodynia by measuring frequency of paw withdrawal at 100 mg/kg, po measured at 3 hrs relative to control. The series is classed as functional. The method, boiled down: as §2
Series [9] deals with Rattus norvegicus. Kind of series: Antineuropathic pain activity in rat spinal nerve ligation model assessed as effect on cold allodynia by measuring frequency of paw withdrawal at 100 mg/kg, po measured at 5 hrs relative to gabapentin. The format is functional. The method, boiled down:
as §2

For series [10], the system named is Rattus norvegicus. Kind of series: Antineuropathic pain activity in rat spinal nerve ligation model assessed as effect on mechanical allodynia by measuring frequency of paw withdrawal at 100 mg/kg, po measured at 5 hrs relative to gabapentin. The format is functional. The method, boiled down: as §2
Series [11] deals with Rattus norvegicus. Kind of series: Antineuropathic pain activity in rat spinal nerve ligation model assessed as effect on cold allodynia by measuring frequency of paw withdrawal at 100 mg/kg, po measured at 1 hr relative to gabapentin. The series is classed as functional. In a few lines: as §2
The subject of series [12] is Rattus norvegicus. The series can be described thus: Antineuropathic pain activity in rat spinal nerve ligation model assessed as effect on mechanical allodynia by measuring frequency of paw withdrawal at 100 mg/kg, po measured at 1 hr relative to gabapentin. The series is classed as functional. In a few lines:
as §2

Series [13] relates to Rattus norvegicus. Kind of series: Antineuropathic pain activity in rat spinal nerve ligation model assessed as effect on mechanical allodynia by measuring frequency of paw withdrawal at 100 mg/kg, po measured at 3 hrs relative to gabapentin. The series is classed as functional. The method, boiled down: as §2
The test system of series [14] is Rattus norvegicus. Kind of series: Antineuropathic pain activity in rat spinal nerve ligation model assessed as effect on cold allodynia by measuring frequency of paw withdrawal at 100 mg/kg, po measured at 3 hrs relative to gabapentin. The series is classed as functional. The method, boiled down: as §2
The next series has as its system N1E-115. Kind of series: Inhibition of voltage dependent T-type Ca2+ channel in mouse N1E-115 cells assessed as reduction in transient inward Ca2+ current at 50 uM by whole-cell patch clamp method relative to control. The series is classed as cell-based. In general terms: In patch-clamp work, channel activity is measured electrically.
The species entered for series [15] is Rattus norvegicus. The series can be described thus: Inhibition of voltage dependent T-type Ca2+ channel in Wistar rat cerebral cortex assessed as reduction in transient inward Ca2+ current at -60 mV holding potential at 500 uM by whole-cell patch clamp method relative to control.
A further series deals with CYP2D6 (Homo sapiens, UniProt P10635). Kind of series: Inhibition of human CYP2D6 assessed as remaining activity at 10 uM using vivid CYP450 substrate measured after 15 mins by fluorescence assay relative to quinidine. The format is ADME. The following applies: probe vivid CYP450 substrate, read-out: Activity. In a few lines: (§3)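 Vivid fluorescence CYP assay: test compound at […] in water, mixed with BACULOSOMES master pre-mix and regeneration system, preincubated 15 min at 37 °C. Reaction started with Vivid substrate and NADPH. Remaining activity read by fluorescence as % of control, triplicate, mean ± SD. Isoform-specific reference inhibitors: α-naphthoflavone (1A2), sulfaphenazole (2C9), quinidine (2D6), ketoconazole (3A4).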

The target of series [16] is T2, Voltage-dependent T-type calcium channel subunit alpha-1G. The series can be described thus: Inhibition of Cav3.1 alpha1G (unknown origin) expressed in HEK293 cells by whole-cell patch clamp method. The series is classed as cell-based. The method, boiled down: (§4)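 Whole-cell patch clamp on HEK293 cells expressing Cav3.1 or Cav3.2. T-type currents evoked every 15 s by a 50-ms step from −100 mV to −30 mV. External solution (mM): 140 NaCl, 2 CaCl₂, 10 HEPES, 10 glucose, pH 7.4.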

The species named for another series is Homo sapiens. The series can be described thus: Inhibition of N-type Ca2+ channel (unknown origin) at 10 uM by whole-cell patch clamp method relative to control.
The next series has as its target CYP2C9 (Homo sapiens, UniProt P11712). The series can be described thus: Inhibition of human CYP2C9 assessed as remaining activity at 10 uM using vivid CYP450 substrate measured after 15 mins by fluorescence assay relative to sulfaphenazol. The series is classed as ADME. The following applies: probe vivid CYP450 substrate, read-out: Activity. The method, boiled down: as §3

A short description of series [17]: Metabolic stability in human liver microsomes assessed as compound remaining at 1 uM in presence of NADPH as cofactor by LC-MS/MS method. The series is classed as ADME. The following applies: read-out: Stability. In a few lines:
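Pooled mixed-gender human liver microsomes incubated with compound at 37 °C with NADPH as cofactor. Result given as % parent compound remaining.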
(In general: Liver microsomes are vesicles of endoplasmic reticulum, rich in cytochrome P450 enzymes.)

Series [18] has as its target T1, Voltage-dependent T-type calcium channel subunit alpha-1H. Kind of series: Inhibition of Cav3.2 alpha1H (unknown origin) expressed in HEK293 cells by whole-cell patch clamp method. The series is classed as cell-based. In a few lines: as §4
The target in another series is CYP3A4 (Homo sapiens, UniProt P08684). The series can be described thus: Inhibition of human CYP3A4 assessed as remaining activity at 10 uM using vivid CYP450 substrate measured after 15 mins by fluorescence assay relative to ketoconazole. The format is ADME. The following applies: probe vivid CYP450 substrate, read-out: Activity. The method, boiled down: as §3

T2 sequence (O43497 whole entry): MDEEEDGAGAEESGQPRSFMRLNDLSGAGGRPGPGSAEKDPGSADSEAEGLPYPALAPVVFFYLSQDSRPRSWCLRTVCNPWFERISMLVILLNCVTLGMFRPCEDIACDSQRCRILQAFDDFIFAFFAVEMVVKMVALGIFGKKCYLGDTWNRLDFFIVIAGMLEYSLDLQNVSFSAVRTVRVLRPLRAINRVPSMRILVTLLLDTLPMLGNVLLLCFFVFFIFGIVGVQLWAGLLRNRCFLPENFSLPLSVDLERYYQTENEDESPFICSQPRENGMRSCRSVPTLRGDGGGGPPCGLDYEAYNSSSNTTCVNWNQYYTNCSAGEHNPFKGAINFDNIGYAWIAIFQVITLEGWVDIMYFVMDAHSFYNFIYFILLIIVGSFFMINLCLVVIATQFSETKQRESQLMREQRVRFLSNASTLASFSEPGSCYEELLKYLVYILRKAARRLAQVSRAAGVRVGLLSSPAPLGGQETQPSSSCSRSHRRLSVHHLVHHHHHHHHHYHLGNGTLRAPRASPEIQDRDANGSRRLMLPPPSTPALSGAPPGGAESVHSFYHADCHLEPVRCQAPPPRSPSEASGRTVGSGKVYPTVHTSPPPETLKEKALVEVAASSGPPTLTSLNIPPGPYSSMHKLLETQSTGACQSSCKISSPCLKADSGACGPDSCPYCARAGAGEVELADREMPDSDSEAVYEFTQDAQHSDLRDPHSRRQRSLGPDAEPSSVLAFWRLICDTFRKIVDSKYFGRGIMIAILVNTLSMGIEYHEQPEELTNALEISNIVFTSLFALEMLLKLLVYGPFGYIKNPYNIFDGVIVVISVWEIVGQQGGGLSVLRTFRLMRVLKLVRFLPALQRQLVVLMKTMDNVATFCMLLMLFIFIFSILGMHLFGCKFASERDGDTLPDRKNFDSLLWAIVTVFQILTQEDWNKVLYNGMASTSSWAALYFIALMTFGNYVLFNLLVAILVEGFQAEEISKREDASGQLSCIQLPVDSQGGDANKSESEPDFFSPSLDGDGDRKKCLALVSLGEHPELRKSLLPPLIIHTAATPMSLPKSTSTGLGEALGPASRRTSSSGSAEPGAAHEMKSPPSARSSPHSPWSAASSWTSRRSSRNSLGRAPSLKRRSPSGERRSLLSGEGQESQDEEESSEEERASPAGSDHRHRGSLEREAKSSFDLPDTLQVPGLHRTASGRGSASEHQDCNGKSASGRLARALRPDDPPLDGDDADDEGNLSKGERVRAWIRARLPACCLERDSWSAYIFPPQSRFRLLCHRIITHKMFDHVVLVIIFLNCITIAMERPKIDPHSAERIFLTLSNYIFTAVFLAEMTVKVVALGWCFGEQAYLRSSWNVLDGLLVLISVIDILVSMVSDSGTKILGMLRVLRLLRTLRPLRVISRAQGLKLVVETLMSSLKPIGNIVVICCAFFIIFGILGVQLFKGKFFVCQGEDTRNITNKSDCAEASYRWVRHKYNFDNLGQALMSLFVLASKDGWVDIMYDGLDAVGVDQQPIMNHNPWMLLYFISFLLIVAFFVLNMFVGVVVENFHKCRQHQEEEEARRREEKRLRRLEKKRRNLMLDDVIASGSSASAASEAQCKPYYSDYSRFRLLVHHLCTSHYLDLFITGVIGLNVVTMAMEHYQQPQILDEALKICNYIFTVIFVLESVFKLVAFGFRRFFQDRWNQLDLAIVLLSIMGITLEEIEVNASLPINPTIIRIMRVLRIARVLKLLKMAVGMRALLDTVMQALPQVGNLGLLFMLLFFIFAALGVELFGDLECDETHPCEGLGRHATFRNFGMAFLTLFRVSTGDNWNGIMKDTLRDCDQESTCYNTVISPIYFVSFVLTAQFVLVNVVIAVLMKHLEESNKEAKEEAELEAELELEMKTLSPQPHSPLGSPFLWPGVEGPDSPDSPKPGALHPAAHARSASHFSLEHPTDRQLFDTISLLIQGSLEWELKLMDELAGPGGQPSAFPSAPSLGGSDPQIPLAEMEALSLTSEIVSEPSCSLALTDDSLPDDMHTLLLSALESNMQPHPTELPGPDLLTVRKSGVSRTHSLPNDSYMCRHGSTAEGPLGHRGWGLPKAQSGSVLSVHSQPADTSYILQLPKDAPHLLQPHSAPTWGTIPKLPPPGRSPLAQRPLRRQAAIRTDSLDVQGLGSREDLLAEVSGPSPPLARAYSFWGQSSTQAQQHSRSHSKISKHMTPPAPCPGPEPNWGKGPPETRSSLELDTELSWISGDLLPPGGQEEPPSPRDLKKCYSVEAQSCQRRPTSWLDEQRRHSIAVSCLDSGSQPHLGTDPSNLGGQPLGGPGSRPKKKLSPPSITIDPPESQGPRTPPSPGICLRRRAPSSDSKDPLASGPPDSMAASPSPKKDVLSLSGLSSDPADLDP
T1 sequence (O95180 whole entry): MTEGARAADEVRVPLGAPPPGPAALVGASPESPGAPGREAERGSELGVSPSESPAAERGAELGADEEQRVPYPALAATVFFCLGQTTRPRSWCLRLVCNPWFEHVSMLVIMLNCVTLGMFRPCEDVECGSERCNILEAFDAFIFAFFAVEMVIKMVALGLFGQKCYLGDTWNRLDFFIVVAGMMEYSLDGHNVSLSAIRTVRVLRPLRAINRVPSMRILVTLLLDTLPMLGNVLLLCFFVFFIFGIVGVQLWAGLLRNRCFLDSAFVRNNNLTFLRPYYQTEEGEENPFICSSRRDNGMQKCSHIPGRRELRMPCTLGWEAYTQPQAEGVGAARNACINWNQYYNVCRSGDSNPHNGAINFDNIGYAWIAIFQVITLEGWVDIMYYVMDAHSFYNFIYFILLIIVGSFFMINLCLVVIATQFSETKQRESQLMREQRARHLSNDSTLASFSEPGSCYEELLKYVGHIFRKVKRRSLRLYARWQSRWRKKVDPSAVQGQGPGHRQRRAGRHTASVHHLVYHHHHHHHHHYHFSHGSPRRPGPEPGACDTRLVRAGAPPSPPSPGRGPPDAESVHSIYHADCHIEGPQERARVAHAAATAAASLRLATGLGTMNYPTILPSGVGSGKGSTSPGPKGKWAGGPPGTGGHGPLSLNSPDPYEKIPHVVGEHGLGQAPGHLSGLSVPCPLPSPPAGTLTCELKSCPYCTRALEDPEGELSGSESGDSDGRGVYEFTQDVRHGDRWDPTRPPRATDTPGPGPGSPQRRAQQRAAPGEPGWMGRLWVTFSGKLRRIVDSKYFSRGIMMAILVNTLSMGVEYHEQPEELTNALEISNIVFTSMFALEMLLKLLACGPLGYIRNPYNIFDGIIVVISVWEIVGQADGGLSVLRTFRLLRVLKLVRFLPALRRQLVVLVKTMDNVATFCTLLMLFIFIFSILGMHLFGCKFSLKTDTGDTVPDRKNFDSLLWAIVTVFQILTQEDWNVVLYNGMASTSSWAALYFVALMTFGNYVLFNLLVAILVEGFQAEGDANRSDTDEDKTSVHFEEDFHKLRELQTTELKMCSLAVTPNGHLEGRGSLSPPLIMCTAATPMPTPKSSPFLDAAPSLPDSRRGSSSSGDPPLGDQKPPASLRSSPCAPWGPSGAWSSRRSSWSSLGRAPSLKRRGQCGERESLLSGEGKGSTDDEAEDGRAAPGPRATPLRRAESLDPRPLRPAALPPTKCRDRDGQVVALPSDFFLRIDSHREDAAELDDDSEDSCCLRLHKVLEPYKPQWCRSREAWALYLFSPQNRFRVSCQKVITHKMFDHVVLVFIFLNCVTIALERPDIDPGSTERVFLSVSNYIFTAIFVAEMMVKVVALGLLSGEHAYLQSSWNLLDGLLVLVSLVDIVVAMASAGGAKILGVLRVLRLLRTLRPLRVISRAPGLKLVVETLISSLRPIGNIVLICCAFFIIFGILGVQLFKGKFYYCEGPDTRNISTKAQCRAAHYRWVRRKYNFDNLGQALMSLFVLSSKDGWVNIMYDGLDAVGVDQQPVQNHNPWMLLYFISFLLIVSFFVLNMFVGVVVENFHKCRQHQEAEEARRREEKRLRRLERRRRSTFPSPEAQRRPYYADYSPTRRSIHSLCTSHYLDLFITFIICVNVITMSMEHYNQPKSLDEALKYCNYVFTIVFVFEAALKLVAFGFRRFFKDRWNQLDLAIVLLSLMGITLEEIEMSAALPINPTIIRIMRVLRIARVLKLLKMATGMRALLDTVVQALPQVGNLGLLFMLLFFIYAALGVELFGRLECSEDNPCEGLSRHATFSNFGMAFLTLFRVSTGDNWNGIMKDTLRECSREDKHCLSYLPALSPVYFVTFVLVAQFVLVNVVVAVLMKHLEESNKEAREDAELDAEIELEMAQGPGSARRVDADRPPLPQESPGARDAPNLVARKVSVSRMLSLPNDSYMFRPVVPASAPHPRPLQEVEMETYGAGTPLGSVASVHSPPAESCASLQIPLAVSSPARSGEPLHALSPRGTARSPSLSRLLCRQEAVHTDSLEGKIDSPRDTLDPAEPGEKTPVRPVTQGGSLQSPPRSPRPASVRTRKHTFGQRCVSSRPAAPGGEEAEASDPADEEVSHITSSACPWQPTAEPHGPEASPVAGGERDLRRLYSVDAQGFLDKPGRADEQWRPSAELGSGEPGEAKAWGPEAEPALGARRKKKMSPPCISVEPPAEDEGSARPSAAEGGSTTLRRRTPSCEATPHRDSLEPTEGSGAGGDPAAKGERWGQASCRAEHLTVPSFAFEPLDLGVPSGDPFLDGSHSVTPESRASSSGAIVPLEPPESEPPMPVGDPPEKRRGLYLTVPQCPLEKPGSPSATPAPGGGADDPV

What is called inhibition is the percentage by which the read-out fell short of the control. As to `CC(C)Cc1cc(CNS(=O)(=O)c2cccc(Cl)c2)nn1-c1ccccc1`, the inhibition came out at 55.7% in series [1] and 57.6% in series [2].
`CC(C)Cc1cc(CNS(=O)(=O)c2c(Cl)cccc2Cl)nn1-c1ccccc1`: the results for the inhibition in series [1] and in series [2] were 56% and 36.9%, respectively.
For `Cc1cc(I)ccc1S(=O)(=O)NCc1cc(CC(C)C)n(-c2ccccc2)n1` the same measures were 26.6% and 22.6%.
For `CC(C)Cc1cc(CNS(=O)(=O)Cc2cccc3ccccc23)nn1-c1ccccc1` the same measures were 6.66% and 7.09%.
For `CC(C)Cc1cc(CNS(=O)(=O)c2cccc3cccnc23)nn1-c1ccccc1` the same measures were 61.4% and 29.8%.
`Cc1ccc(S(=O)(=O)NCc2cc(CC(C)C)n(-c3ccccc3)n2)cc1`: the inhibition in [1] stood at 62.2%; in [2], 57.3%.
For `CC(C)Cc1cc(CNS(=O)(=O)c2c(F)cccc2F)nn1-c1ccccc1` the same measures were 69.3% and 45.1%.
As to `NCC1(CC(=O)O)CCCCC1` [GABAPENTIN], the MPE with Rattus norvegicus [3] is 44.01%; with Rattus norvegicus [4] it was 56.94%; in the series on Rattus norvegicus [5], 43.66%; in the series on Rattus norvegicus [6], 11.03%; in the series with Rattus norvegicus [7] it was 45.28%; with Rattus norvegicus [8], 80.51%.
For `CC(C)Cc1cc(CNS(=O)(=O)c2cccc3ccccc23)nn1-c1ccccc1`, the inhibition in [1] turned out to be 25.2%; in series [2] it was 24.3%.
For `CC(C)(C)n1nc(CNS(=O)(=O)c2ccccc2)cc1-c1cccc(F)c1` the same measures were 53.5% and 51.5%.
For `CC(C)Cc1cc(CNS(=O)(=O)c2ccc(C(C)(C)C)cc2)nn1-c1ccccc1` the same measures were 33.4% and 46.9%.
With `COCC(=O)O[C@]1(CCN(C)CCCc2nc3ccccc3[nH]2)CCc2cc(F)ccc2[C@@H]1C(C)C` [MIBEFRADIL], the MPE in the series with Rattus norvegicus [3] is reported as 25.25%; with Rattus norvegicus [4], 41.44%; with Rattus norvegicus [5], 63.33%; in the series with Rattus norvegicus [9], 145.05%; with Rattus norvegicus [10] it was 92.23%; with Rattus norvegicus [6] it was 17.29%. The MPE in the series on Rattus norvegicus [11] is 57.37%; in the series with Rattus norvegicus [12], 156.75%; in the series with Rattus norvegicus [7], 41.76%; in the series with Rattus norvegicus [13], 72.78%; in the series on Rattus norvegicus [14], 43.19%; with Rattus norvegicus [8] it was 34.77%.
Consider `NS(=O)(=O)Cc1noc2ccccc12`, for which the inhibition in the series on N1E-115 turned out to be 40%; in the series listed under Rattus norvegicus [15], 60%.
Consider `CC(C)Cc1cc(CNS(=O)(=O)c2cccc(I)c2)nn1-c1ccccc1`, for which the results for the inhibition in series [1] and in [2] were 44.9% and 46.4%, respectively.
For `CC(C)(C)n1nc(CNS(=O)(=O)c2ccccc2)cc1-c1ccccc1` the same measures were 10.4% and 55.5%.
For `Cc1ccc(F)c(S(=O)(=O)NCc2cc(CC(C)C)n(-c3ccccc3)n2)c1` the same measures were 70% and 54.9%.
Usually IC50 stands for the midpoint of a concentration-inhibition curve. In the case of `CC(C)Cc1cc(CNS(=O)(=O)CCc2ccccc2)nn1-c1ccccc1`, the activity at 0.25 h, 10 µM at CYP2D6 came out at 45.2%; at CYP2C9, 45.2%; on CYP3A4 it was 38.7%. In addition, the results for the inhibition (in series [1]; in the series listed under Homo sapiens; in [2]) were 68.6%, 42.2% and 70.5%, respectively. Further, the IC50 in series [16] came to 12.4 µM; in [18], 14.6 µM. The MPE in the series on Rattus norvegicus [3] is 3.08%; in the series with Rattus norvegicus [4], -7.3%; with Rattus norvegicus [5], 3.08%; in the series on Rattus norvegicus [9], 7.05%; in the series with Rattus norvegicus [10], -10.34%; in the series with Rattus norvegicus [6], -3.8%. The MPE in the series with Rattus norvegicus [11] was 7%; in the series with Rattus norvegicus [12] it was -34.45%; in the series with Rattus norvegicus [7], -4.68%; in the series with Rattus norvegicus [13] it was -12.82%; with Rattus norvegicus [14], 11.27%; in the series on Rattus norvegicus [8] it was 9.07%. In addition, in series [17], the remaining at 1 µM was 88.2%.
Take `CC(C)Cc1cc(CNS(=O)(=O)c2ccc3ccccc3c2)nn1-c1ccccc1`: the inhibition in series [1] worked out at 24.9%; in [2], 19.8%.
